Data from article PMC428586 (Reproductive biology and endocrinology : RB&E, 2004).
Values joined by “and” are separate entries in the source; they are usually repeats but may differ in a detail not shown here. Identical values can stand only once. Marks after values point to notes of the source that are not given here.

Experiments:
[1] = system: hamster oviduct (infundibulum) cilia; assay: Ciliary beat frequency assay, hamster oviductal explants in vitro; assay type: cell-based, golden hamster (Mesocricetus auratus); details: for Efficacy, Ciliary Beat Frequency: mean percentage of inhibition at the LOAEL
[2] = system: hamster oviduct (infundibulum); assay: Oocyte pickup rate assay, hamster oviduct explants in vitro; assay type: cell-based, golden hamster (Mesocricetus auratus); details: for Efficacy, Oocyte Pickup Rate: mean percentage of inhibition at the LOAEL
Procedure, shortened: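 Female golden hamsters were primed with 25 IU PMSG on estrous day 1 and 25 IU hCG on day 3, then killed with CO2 about 12 h later. On infundibulum explants, transit time of an oocyte-cumulus complex (OCC) along a fixed path was timed, 6–10 times each in EBSS-H/0.1% BSA control, one test dose (10-13–10-5 M screen; ANOVA), and recovery. The LOAEL was repeated to n = 4 infundibula, and efficacy was taken as mean % inhibition there.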

[3] = system: hamster oviduct infundibular smooth muscle; assay: Infundibular smooth muscle contraction assay, hamster oviduct explants in vitro; assay type: cell-based, golden hamster (Mesocricetus auratus); details: for Efficacy, Contraction Rate: mean percentage of inhibition at the LOAEL; for LOAEL, Contraction Rate: lowest observable adverse effect level, hamster infundibulum in EBSS-H with 0.1% BSA, n = 4 infundibula; for LOAEL, infundibular smooth muscle contraction: as stated in the abstract
[4] = system: male rats; details: cited from earlier work
[5] = system: female mice; details: due to effects on adrenal function; cited from earlier work
[6] = system: rats; details: dose-dependent; cited from earlier work
[7] = system: chick chorioallantoic membrane (CAM); details: due to inhibition of DNA synthesis; cited from earlier work
[8] = lowest observable adverse effect level, hamster infundibulum in EBSS-H with 0.1% BSA, n = 4 infundibula
[9] = more inhibitory than pyridine, pyridine data ref 16

| SMILES | LOAEL, Ciliary Beat Frequency [1, 8] | Efficacy, Ciliary Beat Frequency [1] | Efficacy, Oocyte Pickup Rate [2] | Efficacy, Contraction Rate [3] | LOAEL, Contraction Rate [3] | LOAEL, Ciliary Beat Frequency ([1]; as stated in the abstract) | LOAEL, oocyte pickup rate ([2]; as stated in the abstract) | LOAEL, infundibular smooth muscle contraction [3] | further results |
| --- | --- | --- | --- | --- | --- | --- | --- | --- | --- |
| COc1nccnc1C [2-methoxy-3-methylpyrazine] | 10^-9 M | 18% | 13% | 17** % | – | – | – | – | Efficacy, Contraction Rate ([3]; listed as 2-Methoxy-3-methylpyrazine): 17% |
| Cc1cnc(C)c(S)n1 [3,6-dimethylpyrazine-2-thiol] | – | – | – | – | – | – | – | – | Effect on prostate and seminal vesicle weights [4]: caused a decrease in prostate and seminal vesicle weights |
| Cc1cnc(C)c(C)n1 [2,3,5-trimethylpyrazine] | 10^-9 M | 18% | 10% | 58% | 10^-9 M | – | – | – | – |
| Cc1cncc(C)n1 [2,6-dimethylpyrazine] | 10^-6 M | 5** % | 3.5% and 3** % | 85*** % | 10^-7 M | – | – | – | LOAEL, oocyte pickup rate [2, 8]: 10^-9 M; Efficacy, Contraction Rate ([3]; listed as 2,6-Dimethylpyrazine): 85% |
| Cc1cnccn1 [2-methylpyrazine] | – | 11* % | 43* % | 61** % | – | 1 picomolar | 10 picomolar | 10 picomolar | Decrease of LOAEL in the smooth muscle contraction assay relative to pyrazine [3]: 100 fold |
| CCc1cnccn1 [2-ethylpyrazine] | – | 3** % | 45* % | 38% | – | 1 picomolar | 10 picomolar | 1 picomolar | Decrease of LOAEL in the smooth muscle contraction assay relative to pyrazine [3]: 1000 fold |
| Cc1cnc(C)cn1 [2,5-dimethylpyrazine] | 10^-8 M | 34% | 10* % | 40% | 10^-9 M | – | – | – | Efficacy, Oocyte Pickup Rate ([2]; listed as 2,5-Dimethylpyrazine): 9.9%; Effect on onset of puberty [5]: delayed the onset of puberty; Effect on uterine weight [6]: caused a decrease in uterine weight |
| c1cnccn1 [pyrazine] | – | 25% | 29% | 40% | 10^-9 M | 1 picomolar | 10 picomolar | 1 nM | Inhibitory potency relative to pyridine, ciliary beat frequency [1, 9]: at least 1 million; LOAEL dose, oocyte pickup rate assay ([2]; LOAEL expressed in ppb for comparison with food levels): 4 ppb; Inhibitory potency relative to pyridine, oocyte pickup rate [2, 9]: at least 1 million; Inhibitory potency relative to pyridine, infundibular smooth muscle contraction [3, 9]: at least 1 million; Effect on CAM and embryo growth [7]: inhibited both CAM and embryo growth at picomolar doses |
